Fewer inactive variants are shown than the library holds.
B1: tRNA (parent)
chain: GUUCCGUUGGCGUAAUGGUAACGCGUCUCCCUCCUAAGGAGAAGACUGCGGGUUCGAGUCCCGUACGGAACG

Variants of: B1
Experiment: yeast fitness relative to wild type (ratio to wild type); higher = fitter; tRNA-Arg(CCU), competitive growth, 37 C, YPD
Procedure, shortened: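 Start and end populations of a pooled competition were compared by 100-nucleotide paired-end sequencing of gene amplicons. The Saccharomyces cerevisiae strains carried tRNA-Arg(CCU) gene variants at the native genomic locus, synthesised with a 3% per-site mutation rate at 69 sites, and competed in YPD at 37°C for 24 hours in six parallel replicates. Darwinian fitness relative to wild type was based on the change in genotype frequencies. Genotypes required ≥ 100 starting reads, and estimates < 0.5 were set to 0.5.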

Variant	yeast fitness
G18A A20U C22U U28A C33U G44C C60A	≤ 0.5
C11U G58A A65G	0.777
U13C G56A	1.04
C4A C11G U19G A42G	≤ 0.5
U7A C49U C62G	0.603
U7A G39A C49A	≤ 0.5
C4U U16C G48C	0.702
A15U A40U C61U A70G	0.718
C4U G17A A37U U59C	≤ 0.5
A40G A69C	0.861
C11U C34A A36C	≤ 0.5
C30U A42C G48C	≤ 0.5
C5G G17C A42U G52A G67U	≤ 0.5
A21G A37C A65U G68C	≤ 0.5
A15U G25A A36U	0.586
C4U G12C G51A A65C	≤ 0.5
C30A G44A A45C	≤ 0.5
U13G C24U U28A A42G	≤ 0.5
G12A A37G A65G A69C	≤ 0.5
C33U A40C A45C	0.561
A21U U32G C55A U59C	≤ 0.5

Variant	yeast fitness
U2G G23C G58A	≤ 0.5
U7C C11U	0.886
C5U U7A A20C G68C	≤ 0.5
G9U G63A A65U	≤ 0.5
G9A G39C C62G U64C	0.568
C27G C55A C66U	0.545
A14U U35C	0.601
A40G C61U U64G A69U	≤ 0.5
C30G U59C	0.537
C34G U53C	0.578
U3C G10C C27U	≤ 0.5
G6C C31A	0.808
U3G A42U C49U	0.613
A21U C22A G50C G67A	≤ 0.5
U8C C22G C49U	0.726
C27A C30G C49U G56C C66U	≤ 0.5
G9C U16C A42C	≤ 0.5
C11U U16A A36C A43G C62G A65U	≤ 0.5
A42G A45U C66U	0.684
G50C A70G	0.681
C11G A20G C24U U28C	≤ 0.5

Variant	yeast fitness
G18C G48A	0.571
U35G C46U	0.628
G25C C30G	0.582
G9A G12C G17A C22G C30U C34G U59G A70U	≤ 0.5
G23A G39C A69U	≤ 0.5
C11A A14U C24U C34G U35A A36C C61A	≤ 0.5
C4A C55A	0.587
U2A C24G G63A	0.551
C30A A36G	0.819
G10A A57C C66G	≤ 0.5
U16C A65U	0.965
G10A C33U U64A	0.553
G38A A65U	0.739
U19A C29U	0.76
G23C U54C U64A G68A	≤ 0.5
C4G C11A A42U	≤ 0.5
G9A C11A	0.604
C11G A20C C24G C66U	≤ 0.5
A42G G50C G58A A69C	≤ 0.5
U3G U8C A45G	0.702
U2G G9A C22A C24A A43C	≤ 0.5

Variant	yeast fitness
C4A C11G C31U G38C	0.552
A14G C22U C49A	≤ 0.5
U16C A42U G63C	≤ 0.5
G9C C27G C60U A69U	≤ 0.5
U3C C46G A69U	0.807
C22A C30A C31U G68C	≤ 0.5
C30U C33A A36U A43U U54C G56A	0.54
U3A C29G	0.575
A14C C31U A70G	0.612
C11U C33A C34G	0.526
C4U C11A A70G	≤ 0.5
U8A G44A C60U G67C	0.576
C30G C34G A37G	0.811
U3C U13A C31U G41A C66A	≤ 0.5
A20C G67A	0.873
U3G C5U G6A A65U	≤ 0.5
U2C U28A G44U	≤ 0.5
A43G U53C C55U C62U	≤ 0.5
A21U A37U A65C	0.672
U2G C34U A57G	≤ 0.5

Reference: the RNAGym collection of RNA variant scans (doi:10.1126/science.aae0568)
